Assay results reported in publication PMC9200134 (Chemical Science, 2022).

Experiments:
[1] = tested on: wild type zebrafish embryos; details: intravenous or retro-orbital injection, embryo type not stated; cited from earlier work
[2] = tested on: lung (A549) cancer cell line; test: SRB cytotoxicity assay in 2D monolayers, dark vs green light; type: cell-based, human; details: read-out: EC50 (cell growth inhibition); A549 2D, dark (0 J cm^−2)
Method in brief: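 Cells were given test compound for 24 h. They were then irradiated (520 nm, 15 min, 21 mW cm−2, 19 J cm−2) or kept dark, and incubated a further 48 h. Cells were fixed in 10% TCA for 48 h at 4 °C and stained with 0.6% SRB. Absorbance was averaged over triplicate wells and viability taken relative to untreated wells. There were three biological replicates from different passages.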

[3] = at 3.3 μM; cited from earlier work
[4] = reference value, aerated CD3OD; cited from earlier work

In the case of Cc1ccnc(-c2cc(C)ccn2)c1.Cc1ccnc(-c2cc(C)ccn2)c1.[Cl-].[Cl-].[Ru+2].c1csc(-c2ccc(-c3ccc(-c4nc5c6cccnc6c6ncccc6c5[nH]4)s3)s2)c1 [TLD-1433], the “MTD in zebrafish embryo” value [1] is listed as 4.6 mM.

In the case of N.N.[Cl][Pt][Cl] [Cisplatin], the EC50 [2] is listed as 3000 nM and the “Platinum content in the nucleus” value [3] is listed as 0.6 ng Pt/10^6 cells.

In the case of [Ru+2].c1ccc(-c2ccccn2)nc1.c1ccc(-c2ccccn2)nc1.c1ccc(-c2ccccn2)nc1 [[Ru(bpy)3]^2+], the “1O2 generation quantum yield Φ^refΔ” value [4] is listed as 0.73.
